Screening data as filed in PubChem BioAssay.
Only some compounds are listed: those with a hit (about 0.96% of all), similar ones and a draw of the others.
AGP1 TOR yeast – modulators of AGP1-GFP expression in yeast TOR pathway, primary screen, cell-based, multiplex flow cytometry, S. cerevisiae, MLPCN library; hit rate 0.02% among 320,000; GFP response vs DMSO, % at 10 µM; 3 h; GFP as percent of DMSO wells;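 active means GFP response relative to DMSO above a set limit, near screen average plus 3 SD, cut at about 150% in these data; inconclusive means fewer than 70 cells counted for the yeast strain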;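 further: median GFP channel fluorescence of the gated AGP1 strain per well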
CIT2-GFP yeast – modulators of CIT2-GFP expression in yeast, primary screen, S. cerevisiae, GFP fusion, multiplex flow cytometry, MLPCN library | GFP response vs DMSO, % at 10 µM | AID 2029, 2009 | S. cerevisiae CIT2-GFP strain, 3 h; 100 means same as DMSO wells | hit rate 0.065% among 320,000;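 active means GFP response relative to DMSO above a set limit, near the screen mean plus 3 SD, cut at about 150% in these data; inconclusive means Fewer than 70 cells measured for a yeast strain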;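 further: ratio of well median GFP fluorescence to mean of DMSO wells on the plate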
RPL19A TOR yeast – RPL19A-GFP expression modulators in yeast, primary screen, cell-based, S. cerevisiae, multiplex flow cytometry, MLPCN | S. cerevisiae RPL19A-GFP strain, 3 h; stronger effect = lower value | percent response vs DMSO, % at 10 µM | hit rate 0.3% among 330,000;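 active means percent response vs DMSO below 50%; inconclusive means fewer than 70 events counted for the yeast strain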;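 further: median channel GFP fluorescence of the barcoded RPL19A-GFP strain; lower means less RPL19A-GFP as with rapamycin TOR inhibition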
LAP4-GFP MLPCN – modulators of LAP4-GFP expression in yeast, primary screen, S. cerevisiae, multiplex flow cytometry, MLPCN library; GFP response vs DMSO, % at 10 µM; AID 2023, 2009; hit rate 0.34% among 320,000; 3 h; median GFP as percent of DMSO wells;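 active means GFP response vs DMSO above a set limit, about the screen mean plus 3 SD, cut at about 150% in these data; inconclusive means under 70 cell events counted for the yeast strain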
MEP2 TOR yeast – modulators of MEP2-GFP levels in yeast, primary screen, S. cerevisiae, multiplex flow cytometry, MLPCN library | AID 2016, 2009 | GFP response vs DMSO, % at 10 µM | S. cerevisiae MEP2-GFP strain, 3 h; 100% = DMSO control level | hit rate 0.51% among 330,000;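 active means GFP response versus DMSO above a set limit, roughly screen mean plus 3 SD, cut at about 180% in these data; inconclusive means fewer than 70 cells counted for a yeast strain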;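 further: median GFP fluorescence of the barcode-gated MEP2-GFP cells per well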
T cell modulator – modulators of CD8 T cell-vesicle binding, primary screen, mouse 2C CD8+ T cells, flow cytometry; 2C CD8+ T cell-vesicle binding; stronger effect = lower value; response (vesicle binding), % at 7 µM; hit rate 0.068% among 330,000; AID 2052, 2009;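 active means response, share of CD8 T cells binding vesicles, and their 90th percentile fluorescence all below set limits, cut at about 80% in these data, passing the limit was not always enough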;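 further: values below 100% mean blocked vesicle binding to the CD8+ T cells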
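System: murine 2C transgenic CD8+ T lymphocytes; also added: QL9-loaded Drosophila micro-vesicles; times: binding 1.5 h at 37 °C; measured by: flow cytometry, PE anti-B7-1 (FL2) versus Alexa647 anti-CD8 (FL8), PFA-fixed; control set: Peptide-free naked vesicles (low) and QL9 vesicles with 0.7% DMSO vehicle (high)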
Yeast autofluor – compound autofluorescence in yeast s288c, dose response, artefact control for yeast TOR pathway GFP screen, s288c strain; shares compounds with LAP4-GFP MLPCN; S. cerevisiae s288c, 520 nm autofluorescence, flow cytometry, 3 h; stronger effect = higher value; zero means same as solvent-only cells; fluorescence change (kMESF span) at 33 µM; 610 tested, under 10 active; AID 2757, 2010;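 active means fluorescence span over the dose series, or activity score, above about 33, limit read from the data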
Hits are given with their value; n = inactive; u = inconclusive; x = not tested or not shown; [ ] = dose if it differs, or a comment.

SMILES	AGP1 TOR yeast	CIT2-GFP yeast	RPL19A TOR yeast	LAP4-GFP MLPCN	MEP2 TOR yeast	T cell modulator	others
Cc1ccc2[nH]c(=O)c(CN(C(=O)c3cccc([N+](=O)[O-])c3)C(C)C)cc2c1	n	n	n	n	n	n
Cc1c(NC2=C(Cl)C(=O)N(c3ccccc3Cl)C2=O)c(=O)n(-c2ccccc2)n1C	n	n	n	n	n	n	Yeast autofluor=n
CC(=O)N/C(N)=N/c1nc(=O)c2ccccc2s1	n	n	n	n	n	n
N#Cc1c(N)c(C(=O)c2ccc(Cl)cc2)n2c1CCC2	u	u	x	n	248[may fluoresce violet]	n
Cc1cc(C)nc(NC(=O)c2cccc(Cl)c2)n1	u	u	17[may fluoresce violet]	n	725[may fluoresce violet]	n
COc1ccccc1N1CCN(C(=O)C(Sc2ccccc2)c2ccccc2)CC1 (configuration not stated)	x	u	40[may fluoresce violet]	n	261[may fluoresce violet]	n
COc1ccccc1-c1nnc(NC(=O)c2ccc(S(=O)(=O)N3CCCC3)cc2)o1	n	n	n	169	n	n
CCOc1ccccc1C1N=C(c2ccc(OC)cc2)CC(c2ccccc2O)N1 (configuration not stated)	n	n	n	167	n	n
Cc1cccn2c(=O)c3cc(C(=O)NC4CCCC4)c(=N)n(C4CCCC4)c3nc12	n	n	n	n	n	n
Cc1ccc(C)c(NC(=O)CN(C)C(=O)COc2cccc3c2OC(C)(C)C3)c1	n	n	n	n	n	n
O=C(NCc1nnc(SCC(=O)N2CCCC2)o1)c1cccc(C(F)(F)F)c1	n	n	n	n	n	n
COc1ccc(-c2c(C(=O)O)c(-c3ccccc3)cn2C)cc1	n	n	n	n	n	n
CC(C)C(C(=O)NCc1ccco1)N(Cc1ccco1)C(=O)CNS(=O)(=O)c1ccc(F)cc1 (configuration not stated)	u	u	24[may fluoresce violet]	n	u	n
CCn1nc(C)c(/C=N/NC(=O)c2ccc3c(c2)c(C)c(C)n3Cc2ccccc2)c1C	u	u	22[may fluoresce violet]	n	279[may fluoresce violet]	n
CN(C)c1ccc(/C=C/c2ccc3ccccc3n2)cc1	n	n	n	n	n	n
O=C(Nc1ccc2c(c1)OCCO2)NC12CC3CC(CC(C3)C1)C2	n	n	n	n	n	n
CN1C(=O)C(CC(=O)O)S/C1=N\N=C\c1ccc(O)cc1O (configuration not stated)	n	n	n	n	n	n
Cc1cc2nc(-c3ccc4c(c3)CCC4)ccn2n1	n	n	n	n	n	n
N/C(=N\OC(=O)c1cccc(Br)c1)c1ccccc1	n	n	n	178	n	n	Yeast autofluor=n
CCc1ccc(S(=O)(=O)N2CCCC(N3CCN(c4ccc(OC)cc4)CC3)C2)cc1 (configuration not stated)	n	x	n	n	n	n
COc1ccccc1NC(=O)NCc1nc(-c2ccc(C(F)(F)F)cc2)no1	n	n	n	n	n	n
N#Cc1c(NC2CCCCC2)nc(-c2ccco2)c2c1CCCC2	n	n	n	n	n	n
O=C(Sc1cccc2cccnc12)c1ccccc1Br	n	n	n	166	n	n	Yeast autofluor=n
COc1ccccc1N1CCN(C(=O)CSc2ccccc2)CC1	n	n	n	n	n	n
COc1ccc(NC(=O)/C(Cl)=C(/Cl)S(=O)Cc2ccccc2)cn1 (configuration not stated)	n	n	n	288	n	n	Yeast autofluor=n
SMILES	AGP1 TOR yeast	CIT2-GFP yeast	RPL19A TOR yeast	LAP4-GFP MLPCN	MEP2 TOR yeast	T cell modulator	others
CC(=O)Oc1ccc(N2C(=O)C3C4C=CC(O4)C3C2=O)cc1 (configuration not stated)	n	n	n	n	n	n	Yeast autofluor=n
CCOC(=O)CNC(=O)c1cc(OC)cc(OC)c1	n	n	n	n	n	n
C/C(CC1CC(C)OC1=O)=N\NC(N)=S (configuration not stated)	n	n	n	n	n	n
Cc1ccc(NC(=O)c2sc3nc(C)cc(C)c3c2N)cc1	u	u	36[may fluoresce violet]	n	340[may fluoresce violet]	n
O=C(Nc1nnc(SCC(=O)N2CCOCC2)s1)C1CC(=O)N(c2ccccc2)C1 (configuration not stated)	n	n	n	n	n	n
COc1ccc(N=Nc2ccc(O)c3ncccc23)cc1	n	n	n	215	n	n	Yeast autofluor=n
COc1ccc(-c2cc3cc(C(=O)O)ccn3c2C(=O)c2ccccc2)cc1	n	n	n	150	n	n	Yeast autofluor=n
COc1ccc(CNC(=O)CCC(=O)Nc2nnc(C(F)(F)F)s2)cc1	n	161[may fluoresce green]	n	n	n	n
N#Cc1c(NCCCO)nc(-c2ccco2)c2c1CCCC2	n	u	n	n	243[may fluoresce violet]	n
Nc1ccc2c(c1)C(=O)C(=O)c1ccccc1-2	n	n	n	189	n	n
O=C1CC2(CCN(C(=O)c3ccccc3[N+](=O)[O-])CC2)Oc2ccccc21	n	n	n	n	n	n
CC1(C)CC(=O)C(C(C2=C(O)CC(C)(C)CC2=O)c2cccs2)C(=O)C1 (configuration not stated)	n	n	n	n	185	n
CCN(CC)c1ccc(/C=C/c2cc(-c3ccccc3)c3ccccc3n2)cc1	u	u	30[may fluoresce violet]	u	u	n
Cc1cccc(C)c1OCc1cc(C(=O)NCc2cn(C)nc2C)no1	n	n	n	n	n	n
Cc1cc(Cl)c(OCCCSc2nc(C)cc(=O)[nH]2)c(Br)c1	n	n	n	n	n	74
Cc1nnc(NC(=O)c2cc3n(n2)C(C(F)(F)F)CC(C2CC2)N3)s1 (configuration not stated)	n	n	n	n	n	n
CC(C)(C)c1cc(C(c2cccnc2)N2CCN(CCO)CC2)cc(C(C)(C)C)c1O (configuration not stated)	n	n	n	161	n	n	Yeast autofluor=n
Cc1nc(SCC(=O)N2CCc3ccccc32)n[nH]1	u	u	40[may fluoresce violet]	n	365[may fluoresce violet]	n
CC1CCCN(S(=O)(=O)c2ccc(C(=O)Nc3nnc(-c4ccccc4Cl)o3)cc2)C1 (configuration not stated)	n	n	n	n	n	n
COc1ccc(CNC(=O)CCCC(=O)n2nc(C)c3ccccc32)cc1	n	n	n	n	n	n
CSc1ccc(NC(=O)N2CCN(c3nc4ccccc4s3)CC2)cc1	u	u	n	n	212[may fluoresce violet]	n
O=C(O)c1ccn2c(C(=O)c3ccccc3)c(-c3ccccc3)cc2c1	n	n	n	156	n	n	Yeast autofluor=n
